Data: ChEMBL document CHEMBL1124174, “Substituted benzamides. 1. Potential nondopaminergic antagonists of chemotherapy-induced nausea and emesis” (J Med Chem, 1988)
pIC50: −log10 of the molar value. “And” between values parts separate entries of the source, which are not always exact repeats. Equal values may be shown once.

Legend:
[1] = molecular target: D(2) dopamine receptor (Rattus norvegicus) (UniProt P61169); assay: In vivo antagonistic activity against dopamine D2 receptor was measured as catalepsy in rat when administered subcutaneously; type: functional, organism-based
Outline: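 Male Long Evans rats (275 g) received graded sc doses in dilute aqueous HCl (pH 4.5-5.5). They were observed 180 min for catalepsy, scored when the animal stayed stationary ≥15 s on a four-cork template.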

Mustela putorius furo [2] = assay: In vivo antagonism of cisplatin-induced emesis in ferret measured as percentage protection for twice the dose of 3 mg/kg and in 3 ferrets; type: functional
Outline: (§1)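 Nonfasted castrated male Fitch ferrets (1–1.5 kg) had jugular catheters implanted ≥48 h earlier under anesthesia. Compounds or saline were given iv twice, 5 min before and 90 min after cisplatin (12 mg/kg iv; 12 mg/mL in warm 0.9% saline). Emesis was observed up to 4 h; events within 1 min counted as one episode. Results were given as mean emetic episodes and % protection versus a pooled historical/concurrent control. t test versus saline.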

D(2) dopamine receptor = D(2) dopamine receptor (Rattus norvegicus, UniProt P61169); assay: In vitro antagonistic activity against Dopamine receptor D2 was evaluated for the inhibition of [3H]spiperone binding
Outline: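 Rat striatal membranes were prepared by differential centrifugation in 50 mM Tris pH 7.4 at 4 °C. Membrane protein (10 mg) was incubated 15 min at 37 °C with 0.1 nM [3H]spiperone and varying competitor concentrations. Buffer: 50 mM Tris HCl pH 7.5, 0.1% ascorbic acid, pargyline, 120 mM NaCl, 5 mM KCl, 2 mM CaCl2, 1 mM MgCl2. (+)-Butaclamol defined nonspecific binding. Bound ligand was collected by filtration and scintillation counted. IC50 by log-logit regression.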

[3] = molecular target: D(2) dopamine receptor (Rattus norvegicus) (UniProt P61169); assay: In vivo antagonism activity against D2 receptor was measured as stereotypy in rat when administered subcutaneously; type: functional, organism-based
Outline: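 Male Long Evans rats (275 g) were dosed sc in dilute aqueous HCl (pH 4.5-5.5) 30 min before apomorphine (1 mg/kg sc).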

Mustela putorius furo [4] = assay: In vivo antagonism of cisplatin-induced emesis in ferret measured as emetic episodes, twice the dose of 1 mg/kg and in 3 ferrets; type: functional; outline: as §1
Mustela putorius furo [5] = assay: In vivo antagonism of cisplatin-induced emesis in ferret measured as emetic episodes, twice the dose of 3 mg/kg and in 3 ferrets; type: functional; outline: as §1
[6] = molecular target: D(2) dopamine receptor (Canis lupus familiaris) (UniProt Q9GJU1); assay: In vivo antagonism activity against dopamine D2 receptor was measured as emesis in dog when administered subcutaneously; type: functional, organism-based
Mustela putorius furo [7] = assay: In vivo antagonism of cisplatin-induced emesis in ferret measured as percentage protection for twice the dose of 1 mg/kg and in 3 ferrets; type: functional; outline: as §1
Canis familiaris [8] = assay: In vivo antagonism of cisplatin-induced emesis in dog measured as emetic episodes, twice the dose of 1 mg/kg in 2 dogs; type: functional, Canis lupus familiaris
Outline: (§2)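 Nonfasted mature male or female beagles were dosed sc twice, 30 min before and 120 min after cisplatin (3 mg/kg iv; 3 mg/mL in warm 0.9% saline, used immediately). Emesis was observed up to 5 h; events within 2 min counted as one episode. Results were given as mean emetic episodes and % protection versus a dynamic control (historical and concurrent saline means pooled). t test versus saline.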

Canis familiaris [9] = assay: In vivo antagonism of cisplatin-induced emesis in dog measured as percentage protection for twice the dose of 1 mg/kg in 2 dogs; type: functional, Canis lupus familiaris; outline: as §2

D(2) dopamine receptor, sequence (P61169 whole entry): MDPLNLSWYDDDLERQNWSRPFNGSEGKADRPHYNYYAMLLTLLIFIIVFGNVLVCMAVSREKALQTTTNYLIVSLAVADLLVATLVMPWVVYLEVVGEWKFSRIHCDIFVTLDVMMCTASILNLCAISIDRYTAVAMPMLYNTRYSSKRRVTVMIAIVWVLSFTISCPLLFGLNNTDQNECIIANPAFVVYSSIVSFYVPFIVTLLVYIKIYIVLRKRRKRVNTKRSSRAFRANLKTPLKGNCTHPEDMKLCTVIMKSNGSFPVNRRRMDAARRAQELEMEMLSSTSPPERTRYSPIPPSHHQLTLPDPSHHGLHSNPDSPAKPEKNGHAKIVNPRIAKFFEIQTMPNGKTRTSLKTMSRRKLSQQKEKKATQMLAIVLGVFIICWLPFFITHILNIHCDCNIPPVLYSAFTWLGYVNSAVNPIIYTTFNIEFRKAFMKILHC
D(2) dopamine receptor (Rattus norvegicus), sequence (P61169 whole entry): as above
D(2) dopamine receptor (Canis lupus familiaris), sequence (Q9GJU1 whole entry): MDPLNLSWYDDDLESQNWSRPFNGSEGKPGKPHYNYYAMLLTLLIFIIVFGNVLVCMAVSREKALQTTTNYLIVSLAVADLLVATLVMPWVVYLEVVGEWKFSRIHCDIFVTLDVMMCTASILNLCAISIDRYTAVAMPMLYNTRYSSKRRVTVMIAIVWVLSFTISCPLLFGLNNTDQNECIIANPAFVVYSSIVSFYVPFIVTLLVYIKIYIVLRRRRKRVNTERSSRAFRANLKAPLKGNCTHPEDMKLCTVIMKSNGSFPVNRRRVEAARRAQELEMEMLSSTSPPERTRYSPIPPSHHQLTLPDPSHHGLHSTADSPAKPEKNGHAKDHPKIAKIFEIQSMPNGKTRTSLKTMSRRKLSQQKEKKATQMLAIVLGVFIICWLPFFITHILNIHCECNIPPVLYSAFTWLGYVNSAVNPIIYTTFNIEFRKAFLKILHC

Compound	ED50 [1] [mg/kg]	Protection (Mustela putorius furo [2]) [%]	pIC50 (D(2) dopamine receptor)	ED50 [3] [mg/kg]	Emetic episodes (Mustela putorius furo [4])	Protection (Mustela putorius furo [4]) [%]	Emetic episodes (Mustela putorius furo [5])	ED50 [6] [mg/kg]	Protection (Mustela putorius furo [7]) [%]	Emetic episodes (Canis familiaris [8])	Protection (Canis familiaris [9]) [%]	Emetic episodes (Mustela putorius furo [5]; 3 mg/kg)	Protection (Mustela putorius furo [7]; 1 mg/kg)
CCN(CC)CCNC(=O)c1cc(Cl)c(N)cc1OCC1OCCO1	> 40	67	< 6.00	> 40	4	43	2.3	> 3					
C=CCN1CCCC1CNC(=O)c1cc2nn[nH]c2cc1OC(C)C(C)=O (centres undefined)	> 40	21	< 6.00	> 40			5.7	> 3					
CCN(CC)CCNC(=O)c1cc(Cl)c(N)cc1OC(C)C(C)O (stereo in doubt; 8g,h)	> 40			> 40									
CCN(CC)CCNC(=O)c1cc(Cl)c(N)cc1OCC(O)Cc1ccccc1 (centres undefined)	> 40		< 6.00	> 40	3.3			> 3	54				
C=CCN1CCCC1CNC(=O)c1cc2nn[nH]c2cc1O (centres undefined)	> 40	0		> 40			8	> 3					
C=CCN1CCCC1CNC(=O)c1cc2[nH]nnc2cc1OC (centres undefined) [ALIZAPRIDE]			6.70										
CCN(CC)CCNC(=O)c1cc(Cl)c(N)cc1OCCC1(C)OCCO1	> 40	80	< 6.00	> 40			1.3	> 3					
CCN(CC)CCNC(=O)c1cc(Cl)c(N)cc1OCC(=O)OC	> 40	30	< 6.00	> 40			5	> 3					
C/C=C/COc1cc(N)c(Cl)cc1C(=O)NCCN(CC)CC	> 40	90	< 6.00	> 40			0.7	> 3		2.5	80		
CCN(CC)CCNC(=O)c1cc(Cl)c(N)cc1OCCO	> 40	68	< 6.00	> 40			2.3	> 3		3	76		
CCN(CC)CCNC(=O)c1cc(Cl)c(N)cc1OC1CCCC[C@@H]1O (some centres undefined)	> 40	60	< 6.00	> 40			3	> 3		4	66		
CCN(CC)CCNC(=O)c1cc(Cl)c(N)cc1OCCOC	> 40		< 6.00	> 40				> 3		1.5	88	1.7 and 5	
CCN(CC)CCNC(=O)c1cc(Cl)c(N)c2c(C)c(C)oc12	> 40	53	< 6.00	> 40			3.3	> 3					
CCN(CC)CCNC(=O)c1cc(Cl)c(N)cc1OCC1CO1 (centres undefined)	> 40	44	< 6.00	> 40			4.7	> 3					
CCN(CC)CCNC(=O)c1cc(Cl)c(N)cc1OC(C)/C(C)=N/O (centres undefined)	> 40		< 6.00	> 40	4.3			> 3	44				
CCN(CC)CCNC(=O)c1cc(Cl)c(N)cc1OCC1(C)CO1 (centres undefined)	> 40	53	< 6.00	> 40			3.3	> 3					
CCN(CC)CCNC(=O)c1cc(Cl)c(N)cc1OC[C@@H](C)O (stereo in doubt; 8e)	> 40			> 40				> 3					
C=CCC(Oc1cc(N)c(Cl)cc1C(=O)NCCN(CC)CC)C(C)=O (centres undefined)	> 40	68	< 6.00	> 40	1.7	76	2.3	> 3		6	52		
CCN(CC)CCNC(=O)c1cc(Cl)c(N)cc1OCCOCCOC	> 40	76	< 6.00	> 40	4.3		1.7	> 3	39				

Compound	ED50 [1] [mg/kg]	Protection (Mustela putorius furo [2]) [%]	pIC50 (D(2) dopamine receptor)	ED50 [3] [mg/kg]	Emetic episodes (Mustela putorius furo [4])	Protection (Mustela putorius furo [4]) [%]	Emetic episodes (Mustela putorius furo [5])	ED50 [6] [mg/kg]	Protection (Mustela putorius furo [7]) [%]	Emetic episodes (Canis familiaris [8])	Protection (Canis familiaris [9]) [%]	Emetic episodes (Mustela putorius furo [5]; 3 mg/kg)	Protection (Mustela putorius furo [7]; 1 mg/kg)
CCN(CC)CCN(C)C(=O)c1cc(Cl)c(N)cc1O.Cl	> 40	30	< 6.00	> 40			5	> 3					
CCN(CC)CCNC(=O)c1cc(Cl)c(N)cc1OCC(O)CO (centres undefined)	> 40	10	< 6.00	> 40			6.3	> 3					
CCN(CC)CCNC(=O)c1cc(Cl)c(N)cc1OCC1=NCCN1	> 40	86	< 6.00	> 40			1	> 3		1.5	88		
CCN(CC)CCNC(=O)c1cc(Cl)c(N)cc1OCc1cc(C)no1	> 40	72	< 6.00	> 40			2	> 3					
CCN1CCCCCOc2cc(N)c(Cl)cc2C(=O)NCCC1	> 40	67	8.11	10			2.3	> 3					
CCN(CC)CCNC(=O)c1cc(Cl)c(N)cc1OC(C)C(C)O (stereo in doubt; 8h)	> 40			> 40				> 3					
C=CCN1CCCC1CNC(=O)c1cc2[nH]nnc2cc1O (centres undefined)			< 6.00										
CCN(CC)CCN(C)C(=O)c1cc(Cl)c(N)cc1OC	> 40	0	< 6.00	> 40			8.7	> 3					
CCN1CCCNC(=O)c2cc(Cl)c(N)cc2OCCOCC1	> 40	0	< 6.00				11.7	> 3					
CCN(CC)CCC[S+]([O-])c1cc(Cl)c(N)cc1OC (centres undefined)	> 40	70	< 6.00	> 40			2	> 1					
CCN(CC)CCNC(=O)c1cc(Cl)c(N)cc1OCC(=O)c1cccs1	> 40	95	< 6.00	> 40			0.3			3	75		
CCN(CC)CCN1CCOc2cc(N)c(Cl)cc2C1=O	> 40		< 6.00	> 40	6			> 3	14				
CCN(CC)CCNC(=O)c1cc(Cl)c(N)cc1OC[C@@H](C)O (stereo in doubt; 8f)	> 40			> 40				> 3					
CCN(CC)CCNC(=O)c1cc(Cl)c(N)cc1OCC(O)COC (centres undefined)	> 40	54	< 6.00	> 40			3.3	> 3					
CCN(CC)CCNC(=O)c1cc(Cl)c(N)cc1OC/C(C)=N/O	> 40	100	< 6.00	> 40			0	> 3		2.5	79		
CCN(CC)CCNC(=O)c1cc(Cl)c(N)cc1OCC(C)(C)O	> 40		< 6.00	> 40	3		1.3	> 3					84% and 57%
CCN(CC)CCNC(=O)c1cc(Cl)c(N)cc1OCC1CCCO1 (centres undefined)	> 40	54	< 6.00	> 40			3.3	> 3					
CCN(CC)CCNC(=O)c1cc(Cl)c(N)cc1OC(C)C(C)O (stereo in doubt; 8g)	> 40			> 40				> 3					
CCN(CC)CCNC(=O)c1cc(Cl)c(N)cc1OCc1ccccc1	> 40		< 6.00	> 40				> 1					
